# Results as given in ChEMBL document CHEMBL2163267, “Novel N-linked aminopiperidine inhibitors of bacterial topoisomerase type II with reduced pK(a): antibacterial agents with an improved safety profile” (J Med Chem, 2012).
# How the values were obtained:
# [1] = Fraction unbound in human plasma at 10 uM by equilibrium dialysis method; assay type: ADME, cell-free
# How it was run: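 Equilibrium dialysis. Compound at 10 μM in the plasma (donor) chamber against phosphate buffer, rotated at 37 °C for 16 h. Drug in the plasma and buffer samples quantified by LC-MS/MS after methanol protein precipitation with internal standard. Standard curve 10 nM to 10 μM.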
# [2] = tested on: Pseudomonas aeruginosa; experiment: Antibacterial activity against Pseudomonas aeruginosa PAO1 after 18 to 24 hrs by CLSI broth microdilution method; assay type: functional
# [3] = tested on: Staphylococcus aureus; experiment: Antibacterial activity against methicillin-susceptible Staphylococcus aureus after 18 to 24 hrs by CLSI broth microdilution method; assay type: functional
# [4] = tested on: Escherichia coli; experiment: Antibacterial activity against Escherichia coli W3110 after 18 to 24 hrs by CLSI broth microdilution method; assay type: functional
# [5] = Inhibition of Escherichia coli DNA topoisomerase 4 subunit ParC/DNA topoisomerase 4 subunit ParE ATPase activity after 24 hrs by malachite green staining-based colorimetric assay
# [6] = Dissociation constant, pKa of the compound by pH metric assay; assay type: physicochemical
# How it was run: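 pH-metric titration on an automated titrator, run in triplicate. Accuracy about 0.02 log units.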
# [7] = Octanol-phosphate buffer partition coefficient, log D of the compound at pH 7.4 by shake flask method; assay type: physicochemical
# How it was run: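 Shake-flask partition between n-octanol and 10 mM phosphate buffer at pH 7.4. Shaken 1 h at 1200 rpm to reach equilibrium. Phases analysed by LC/UV, with MS for mass confirmation.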
# [8] = tested on: Streptococcus pneumoniae; experiment: Antibacterial activity against penicillin-susceptible Streptococcus pneumoniae D39 after 18 to 24 hrs by CLSI broth microdilution method; assay type: functional
# [9] = target: Voltage-gated inwardly rectifying potassium channel KCNH2 (Homo sapiens, UniProt Q12809); experiment: Inhibition of human ERG by Ionworks assay
# Sequence of Voltage-gated inwardly rectifying potassium channel KCNH2 (Q12809 whole entry): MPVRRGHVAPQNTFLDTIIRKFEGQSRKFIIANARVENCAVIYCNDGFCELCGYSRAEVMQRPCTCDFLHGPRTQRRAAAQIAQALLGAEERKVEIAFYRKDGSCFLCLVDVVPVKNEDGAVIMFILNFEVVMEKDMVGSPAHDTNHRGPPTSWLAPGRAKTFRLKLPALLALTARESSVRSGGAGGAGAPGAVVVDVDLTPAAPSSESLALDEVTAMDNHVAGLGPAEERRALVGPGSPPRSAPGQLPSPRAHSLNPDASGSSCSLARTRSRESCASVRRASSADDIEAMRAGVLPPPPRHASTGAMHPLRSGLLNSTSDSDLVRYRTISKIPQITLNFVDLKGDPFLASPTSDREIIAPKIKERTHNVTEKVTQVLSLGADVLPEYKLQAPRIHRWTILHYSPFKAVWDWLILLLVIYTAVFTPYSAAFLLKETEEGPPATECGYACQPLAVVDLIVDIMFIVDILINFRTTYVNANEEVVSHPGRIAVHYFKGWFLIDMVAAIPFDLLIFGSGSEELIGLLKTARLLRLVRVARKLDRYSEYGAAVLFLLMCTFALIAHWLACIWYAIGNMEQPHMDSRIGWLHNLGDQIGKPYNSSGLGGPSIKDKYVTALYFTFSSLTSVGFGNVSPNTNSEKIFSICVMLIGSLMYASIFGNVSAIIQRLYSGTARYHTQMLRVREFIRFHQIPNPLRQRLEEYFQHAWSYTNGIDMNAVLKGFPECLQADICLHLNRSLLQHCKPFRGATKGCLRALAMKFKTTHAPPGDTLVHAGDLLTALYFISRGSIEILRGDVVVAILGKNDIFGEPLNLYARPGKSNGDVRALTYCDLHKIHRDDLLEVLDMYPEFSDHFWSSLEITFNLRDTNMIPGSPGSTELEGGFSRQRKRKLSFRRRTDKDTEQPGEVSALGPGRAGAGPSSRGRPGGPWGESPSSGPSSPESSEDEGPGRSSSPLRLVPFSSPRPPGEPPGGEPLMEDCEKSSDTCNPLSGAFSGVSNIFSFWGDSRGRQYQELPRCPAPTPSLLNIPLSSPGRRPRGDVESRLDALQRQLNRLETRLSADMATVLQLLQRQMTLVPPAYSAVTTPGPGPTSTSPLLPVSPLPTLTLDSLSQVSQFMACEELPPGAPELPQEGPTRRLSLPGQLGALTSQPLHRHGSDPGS
# [10] = tested on: Staphylococcus aureus; experiment: Antibacterial activity against vancomycin-resistant Staphylococcus aureus ARC 3186 after 18 to 24 hrs by CLSI broth microdilution method; assay type: functional
# How it was run: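 CLSI broth microdilution in Mueller Hinton Broth 2. Inocula prepared from blood agar plates grown at 35 °C for 18–24 h. Compound in DMSO, 2% DMSO final, 11 doubling dilutions from 64 to 0.06 μg/mL. Plates read at 620 nm.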
Compound,fraction unbound at 10 µM [1],MIC [2] [µg/mL],MIC [3] [µg/mL],MIC [4] [µg/mL],IC50 [5] [nM],pKa [6],logD [7],MIC [8] [µg/mL],IC50 [9] [nM],MIC [10] [µg/mL]
COc1ccc2ncc(=O)n(CCN3CC[C@H](NCc4cc5c(cn4)OCCO5)[C@H](O)C3)c2c1,0.19,8,0.03,0.5,5,,,,,
"CO[C@H]1CN(CCn2c(=O)ccc3ccc(C#N)cc32)CC[C@@H]1NCc1cc2c(cn1)OCCO2 (single isomer, unassigned; enantiomer 1)",0.13,> 8,0.25,8,96,7.25,1.07,0.5,176000,
CO[C@H]1CN(CCn2c(=O)ccc3ccc(C#N)cc32)CC[C@H]1NCc1cc2c(cn1)OCCO2,0.54,> 8,0.13,4,55,7.99,0.63,0.13,174000,
COc1ccc2ncc(=O)n(CCN3CC[C@H](NCc4ccc5c(n4)NC(=O)CO5)[C@H](F)C3)c2c1,,8,0.03,0.5,,,,0.13,,
COc1ccc2ncc(=O)n(CCN3CC[C@@H](NCc4ccc5c(n4)NC(=O)CO5)[C@@H](O)C3)c2c1,0.05,2,0.13,0.25,23,,0.37,,152000,
"COc1ccc2ncc(=O)n(CCN3CC[C@H](NCc4cc5c(cn4)OCCO5)[C@@H](OC)C3)c2c1 (single isomer, unassigned; enantiomer 1)",0.11,> 8,0.25,8,113,7,1.27,0.25,93000,
COc1ccc2ncc(=O)n(CCN3CC[C@@H](NCc4ccc5c(n4)NC(=O)CO5)[C@@H](OC)C3)c2c1,0.28,4,0.06,1,76,8.17,,0.25,88000,
COc1ccc2ncc(=O)n(CCN3CC[C@@H](NCc4cc5c(cn4)OCCO5)[C@@H](O)C3)c2c1,0.14,> 8,0.06,1,6,7.97,,,,
"CO[C@@H]1CN(CCn2c(=O)ccc3ccc(C#N)cc32)CC[C@H]1NCc1ccc2c(n1)NC(=O)CO2 (single isomer, unassigned; enantiomer 1)",0.27,> 8,0.13,2,35,7.53,0.81,0.25,,
N#Cc1ccc2ccc(=O)n(CCN3CC[C@H](NCc4cc5c(cn4)OCCO5)[C@H](O)C3)c2c1,0.19,> 8,0.06,1,25,8,0.46,,156000,
"COc1ccc2ncc(=O)n(CCN3CC[C@@H](NCc4cc5c(cn4)OCCO5)[C@H](O)C3)c2c1 (single isomer, unassigned; enantiomer B)",0.18,> 8,0.06,2,3,7.4,,0.06,,
CN[C@H](CC(C)C)C(=O)N[C@H]1C(=O)N[C@@H](CC(N)=O)C(=O)N[C@H]2C(=O)N[C@H]3C(=O)N[C@H](C(=O)N[C@H](C(=O)O)c4cc(O)cc(O)c4-c4cc3ccc4O)[C@H](O)c3ccc(c(Cl)c3)Oc3cc2cc(c3O[C@@H]2O[C@H](CO)[C@@H](O)[C@H](O)[C@H]2O[C@H]2C[C@](C)(N)[C@H](O)[C@H](C)O2)Oc2ccc(cc2Cl)[C@H]1O [VANCOMYCIN],,,,,,,,,,> 64
COc1ccc2ncc(=O)n(CCN3CC[C@H](NCc4ccc5c(n4)NC(=O)CO5)[C@H](O)C3)c2c1,0.14,2,0.06,0.25,17,,0.39,,172000,
COc1ccc2ncc(=O)n(CCN3CC[C@@H](NCc4cc5c(cn4)OCCO5)[C@@H](OC)C3)c2c1,0.33,> 8,0.06,4,76,8.01,0.9,0.13,75000,
COc1ccc2ncc(=O)n(CCN3CC[C@@H](NCc4ccc5c(n4)NC(=O)CO5)[C@@H](F)C3)c2c1,0.25,8,0.03,0.5,,,0.83,0.13,,
"COc1ccc2ncc(=O)n(CCN3CC[C@H](NCc4cc5c(cn4)OCCO5)[C@@H](F)C3)c2c1 (single isomer, unassigned; enantiomer B)",0.09,> 8,0.06,8,26,6.46,1.68,0.13,,
N#Cc1ccc2ccc(=O)n(CCN3CC[C@@H](NCc4cc5c(cn4)OCCO5)[C@@H](O)C3)c2c1,0.24,> 8,0.06,1,41,,0.45,,117000,
"COc1ccc2ncc(=O)n(CCN3CC[C@H](NCc4ccc5c(n4)NC(=O)CO5)[C@@H](F)C3)c2c1 (single isomer, unassigned; enantiomer B)",0.04,4,< 0.01,0.5,< 9,6.86,1.38,0.06,,
N#Cc1ccc2ccc(=O)n(CCN3CC[C@H](NCc4ccc5c(n4)NC(=O)CO5)[C@H](O)C3)c2c1,0.21,2,0.25,0.5,17,,0.11,,,
CO[C@H]1CN(CCn2c(=O)ccc3ccc(C#N)cc32)CC[C@H]1NCc1ccc2c(n1)NC(=O)CO2,0.5,8,0.13,1,28,,0.32,0.5,,
N#Cc1ccc2ccc(=O)n(CCN3CC[C@@H](NCc4ccc5c(n4)NC(=O)CO5)[C@@H](O)C3)c2c1,0.18,2,0.5,0.5,15,,0.1,,,
"COc1ccc2ncc(=O)n(CCN3CC[C@@H](NCc4ccc5c(n4)NC(=O)CO5)[C@H](OC)C3)c2c1 (single isomer, unassigned; enantiomer 1)",0.18,8,0.03,1,45,7.45,,0.13,27000,
